Experimental data taken from the array DNA melting data of Ke et al. (doi:10.1101/2024.01.08.574731).

Key:
[1] = folding enthalpy; higher = less favourable; fluorescence melt of hairpins on a sequencing array, two-state fit; conditions: sodium 0.088 M
Procedure, shortened: (§1)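 Hairpins were imaged by Cy3 fluorescence on a sequenced MiSeq flow cell with annealed Cy3 and quencher oligos, in 50 mM Na-HEPES pH 8.0, 25 mM NaCl, in 2.5 °C steps up to 60 °C. Bootstrapped two-state fits of normalised signals gave melting temperature and folding enthalpy. Four replicates were combined by inverse variance, and fitted temperatures were raised by 9.35 °C to match UV melts.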

[2] = melting temperature; fluorescence melt of hairpins on a sequencing array, two-state fit, raised by 9.35 °C to match UV melts; conditions: sodium 0.088 M
Procedure, shortened: as §1

Sequence | folding enthalpy [1] | Tm [2]
GATCACAGAGGTGATC ((((((....)))))) | -27.4 kcal/mol | 55.9 °C
GATCACAGAGTGATC ((((((...)))))) | -35 kcal/mol | 60.8 °C
GATCACAGCGGTGATC ((((((....)))))) | -29.1 kcal/mol | 56.3 °C
GATCACAGGGGTGATC ((((((....)))))) | -33.6 kcal/mol | 56.2 °C
GATCACAGTCGTGATC ((((((....)))))) | -44.9 kcal/mol | 56.2 °C
GATCACATGAGTGATC ((((((....)))))) | -42.1 kcal/mol | 55.7 °C
GATCACATTCGTGATC ((((((....)))))) | -39.2 kcal/mol | 59.4 °C
GATCACATTGGTGATC ((((((....)))))) | -40.1 kcal/mol | 56.7 °C
GATCACCAGCGTGATC ((((((....)))))) | -43.3 kcal/mol | 53.8 °C
GATCACCCAAGTGATC ((((((....)))))) | -46.8 kcal/mol | 55.7 °C
GATCACCCCCGTGATC ((((((....)))))) | -36 kcal/mol | 55 °C
GATCACCCCGTGATC ((((((...)))))) | -43.2 kcal/mol | 57.5 °C
GATCACCCGAAAGGGATC (((..(((....)))))) | -14 kcal/mol | 35.5 °C
GATCACCCTAGTGATC ((((((....)))))) | -38.9 kcal/mol | 58.9 °C
GATCACCCTCGTGATC ((((((....)))))) | -43.6 kcal/mol | 55.8 °C
GATCACCGCGTGATC ((((((...)))))) | -35.6 kcal/mol | 61.9 °C
GATCACCGGGTGATC ((((((...)))))) | -30.8 kcal/mol | 55 °C
GATCACCTACGTGATC ((((((....)))))) | -43 kcal/mol | 56.6 °C
GATCACCTAGTGATC ((((((...)))))) | -34.8 kcal/mol | 58.2 °C
GATCACCTCCGTGATC ((((((....)))))) | -32.5 kcal/mol | 55 °C
GATCACCTCGGTGATC ((((((....)))))) | -37.5 kcal/mol | 65.4 °C
GATCACCTTGTGATC ((((((...)))))) | -40.9 kcal/mol | 58.8 °C
GATCACGAAAGTGAAATC ((((((....)))..))) | -10.7 kcal/mol | 30.2 °C
GATCACGAAAGTGAATC ((((((....))).))) | -15.8 kcal/mol | 45.6 °C

Sequence | folding enthalpy [1] | Tm [2]
GATCACGAAAGTGACATC ((((((....)))..))) | -10.1 kcal/mol | 30 °C
GATCACGAAAGTGGATC ((((((....))).))) | -18.2 kcal/mol | 46.9 °C
GATCACGAAAGTGGGATC ((((((....)))..))) | -15.6 kcal/mol | 38 °C
GATCACGAAGGTGATC ((((((....)))))) | -32.7 kcal/mol | 65.3 °C
GATCACGAGGTGATC ((((((...)))))) | -33.7 kcal/mol | 57.8 °C
GATCACGATGGTGATC ((((((....)))))) | -36.1 kcal/mol | 58.8 °C
GATCACGCACGTGATC ((((((....)))))) | -40.5 kcal/mol | 68.9 °C
GATCACGCATGTGATC ((((((....)))))) | -43.1 kcal/mol | 67.3 °C
GATCACGCCGTGATC ((((((...)))))) | -29.8 kcal/mol | 63.2 °C
GATCACGCGGTGATC ((((((...)))))) | -40.2 kcal/mol | 59.2 °C
GATCACGCTCGTGATC ((((((....)))))) | -45.5 kcal/mol | 60.9 °C
GATCACGCTGTGATC ((((((...)))))) | -39.5 kcal/mol | 59.2 °C
GATCACGGAAACGTAATC (((.(((....))).))) | -20.3 kcal/mol | 31.5 °C
GATCACGGAAACGTGACC (.(((((....))))).) | -14.7 kcal/mol | 45.1 °C
GATCACGGCGGTGATC ((((((....)))))) | -45.6 kcal/mol | 58.8 °C
GATCACGGGGTGATC ((((((...)))))) | -33.6 kcal/mol | 60.3 °C
GATCACGGGTGTGATC ((((((....)))))) | -36.9 kcal/mol | 58.8 °C
GATCACGTACGTGATC ((((((....)))))) | -47.7 kcal/mol | 64 °C
GATCACGTGTGTGATC ((((((....)))))) | -37.3 kcal/mol | 58.9 °C
GATCACGTTTGTGATC ((((((....)))))) | -40.4 kcal/mol | 58.5 °C
GATCACTAAGGTGATC ((((((....)))))) | -35.4 kcal/mol | 57 °C
GATCACTAGGTGATC ((((((...)))))) | -40.9 kcal/mol | 55.2 °C
GATCACTATCGTGATC ((((((....)))))) | -41.2 kcal/mol | 55.1 °C
GATCACTCTTGTGATC ((((((....)))))) | -38.5 kcal/mol | 56.7 °C

Sequence | folding enthalpy [1] | Tm [2]
GATCACTGAGGTGATC ((((((....)))))) | -40.5 kcal/mol | 59.4 °C
GATCACTGATGTGATC ((((((....)))))) | -34.5 kcal/mol | 55.9 °C
GATCACTGGGGTGATC ((((((....)))))) | -47.5 kcal/mol | 58.3 °C
GATCACTGGGTGATC ((((((...)))))) | -33.1 kcal/mol | 57.3 °C
GATCACTGTAGTGATC ((((((....)))))) | -39.7 kcal/mol | 60.6 °C
GATCACTGTCGTGATC ((((((....)))))) | -37.3 kcal/mol | 54.9 °C
GATCACTGTGTGATC ((((((...)))))) | -31 kcal/mol | 61.7 °C
GATCACTGTTGTGATC ((((((....)))))) | -31.8 kcal/mol | 57.5 °C
GATCACTTAGGTGATC ((((((....)))))) | -41.6 kcal/mol | 57.6 °C
GATCACTTGGGTGATC ((((((....)))))) | -40 kcal/mol | 57.1 °C
GATCACTTTGTGATC ((((((...)))))) | -34.2 kcal/mol | 63.1 °C
GATCACTTTTGTGATC ((((((....)))))) | -43.1 kcal/mol | 59 °C
GATCAGAAACTGATC ((((((...)))))) | -36.4 kcal/mol | 47.5 °C
GATCAGAAGGCTGATC ((((((....)))))) | -29.4 kcal/mol | 45.8 °C
GATCAGACACTGATC ((((((...)))))) | -47.1 kcal/mol | 48.6 °C
GATCAGACAGCTGATC ((((((....)))))) | -32 kcal/mol | 45.3 °C
GATCAGACATCTGATC ((((((....)))))) | -39.6 kcal/mol | 48.2 °C
GATCAGACCCCTGATC ((((((....)))))) | -34.7 kcal/mol | 47.7 °C
GATCAGACTGCTGATC ((((((....)))))) | -28.1 kcal/mol | 48.3 °C
GATCAGAGCCCTGATC ((((((....)))))) | -36.5 kcal/mol | 47.7 °C
GATCAGAGCCTGATC ((((((...)))))) | -25.4 kcal/mol | 47.4 °C
GATCAGAGCTCTGATC ((((((....)))))) | -53 kcal/mol | 54.1 °C
GATCAGAGGGCTGATC ((((((....)))))) | -39.2 kcal/mol | 47.7 °C
GATCAGAGTGCTGATC ((((((....)))))) | -31.2 kcal/mol | 50.2 °C

Sequence | folding enthalpy [1] | Tm [2]
GATCAGATTGCTGATC ((((((....)))))) | -39.4 kcal/mol | 49.5 °C
GATCAGCACCTGATC ((((((...)))))) | -31.1 kcal/mol | 48.3 °C
GATCAGCAGCCTGATC ((((((....)))))) | -36.5 kcal/mol | 48.7 °C
GATCAGCATACTGATC ((((((....)))))) | -38.5 kcal/mol | 51.4 °C
GATCAGCATCTGATC ((((((...)))))) | -34.2 kcal/mol | 46.7 °C
GATCAGCCATCTGATC ((((((....)))))) | -37.4 kcal/mol | 49.4 °C
GATCAGCCGGCTGATC ((((((....)))))) | -48 kcal/mol | 63.4 °C
GATCAGCGAAAGCTAATC (((.(((....))).))) | -15.7 kcal/mol | 35.9 °C
GATCAGCGAAAGCTCATC (((.(((....))).))) | -13 kcal/mol | 29.8 °C
GATCAGCGGCCTGATC ((((((....)))))) | -36.9 kcal/mol | 49.8 °C
GATCAGCTAACTGATC ((((((....)))))) | -40 kcal/mol | 49.7 °C
GATCAGCTGCCTGATC ((((((....)))))) | -27.5 kcal/mol | 50.5 °C
GATCAGCTTACTGATC ((((((....)))))) | -34 kcal/mol | 51.3 °C
GATCAGCTTCTGATC ((((((...)))))) | -31.5 kcal/mol | 49.1 °C
GATCAGGACCCTGATC ((((((....)))))) | -39.6 kcal/mol | 54.4 °C
GATCAGGATGCTGATC ((((((....)))))) | -43.3 kcal/mol | 50.3 °C
GATCAGGCACCTGATC ((((((....)))))) | -41.7 kcal/mol | 55.4 °C
GATCAGGCACTGATC ((((((...)))))) | -43.6 kcal/mol | 59.8 °C
GATCAGGCCACTGATC ((((((....)))))) | -36.4 kcal/mol | 60.8 °C
GATCAGGCTCTGATC ((((((...)))))) | -35.2 kcal/mol | 49.1 °C
GATCAGGGAAACTTGATC (((((.(....).))))) | -30.7 kcal/mol | 38.2 °C
GATCAGGGAACTGATC ((((((....)))))) | -33 kcal/mol | 55.5 °C
GATCAGGGAGCTGATC ((((((....)))))) | -35.2 kcal/mol | 52.4 °C
GATCAGGGCCCTGATC ((((((....)))))) | -58.9 kcal/mol | 60.3 °C
